A selection: hits, their analogues and other compounds. The true share with any hit is near 1.9%.
RAD54 branch = blocks human RAD54 Holliday junction branch migration. Q92698. FAM/BHQ fluorescence. inhibition, % at 10.4 µM. 360,000 compounds, 0.14% hits. AID 602329;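 active means mean normalized replicate activity at least 40 and at least half of replicates scoring 40 or more; inconclusive means only one of the two criteria met; inactive means mean below 40 and under half of replicates reaching 40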;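 further: inhibitors cause a drop in the FAM fluorescence signal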
Target sequence (Q92698 whole entry, looked up): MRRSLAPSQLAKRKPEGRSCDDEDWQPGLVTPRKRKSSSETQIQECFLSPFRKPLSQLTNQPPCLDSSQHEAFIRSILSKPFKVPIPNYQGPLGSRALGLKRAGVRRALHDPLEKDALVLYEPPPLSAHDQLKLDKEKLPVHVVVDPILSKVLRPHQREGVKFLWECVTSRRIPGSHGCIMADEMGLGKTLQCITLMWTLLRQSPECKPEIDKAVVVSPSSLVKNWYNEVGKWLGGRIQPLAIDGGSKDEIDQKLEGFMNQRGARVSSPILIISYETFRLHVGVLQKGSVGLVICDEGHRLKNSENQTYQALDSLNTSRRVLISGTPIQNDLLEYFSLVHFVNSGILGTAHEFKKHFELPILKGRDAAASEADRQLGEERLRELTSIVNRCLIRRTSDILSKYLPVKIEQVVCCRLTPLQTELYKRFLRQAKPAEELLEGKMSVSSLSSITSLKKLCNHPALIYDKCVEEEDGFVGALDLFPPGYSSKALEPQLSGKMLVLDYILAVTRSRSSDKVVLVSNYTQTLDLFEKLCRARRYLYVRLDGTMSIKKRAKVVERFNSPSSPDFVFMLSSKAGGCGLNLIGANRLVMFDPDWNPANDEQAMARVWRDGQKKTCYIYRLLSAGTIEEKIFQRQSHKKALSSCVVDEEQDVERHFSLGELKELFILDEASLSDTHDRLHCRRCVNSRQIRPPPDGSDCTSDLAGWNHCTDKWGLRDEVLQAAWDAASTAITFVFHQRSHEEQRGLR
PglD inh = PglD (C. jejuni) enzyme inhibition; purified PglD enzyme, DTNB colorimetric CoA detection; inhibition, % at 12.5 µM; 360,000 compounds, 0.098% hits; in the data active means inhibition above about 16%, passing the limit was not always enough; inconclusive means no clear call, values can overlap the other calls
RAD52 inh = inhibitors of human RAD52 DNA annealing | P43351 | recombinant RAD52 DNA annealing, FRET fluorescence | inhibition, % at 18.7 µM | 360,000 compounds, 0.46% hits;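 active means every replicate showing at least 50% inhibition; inconclusive means mean inhibition at least 50% but not in every replicate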
Cneo AK release = Cryptococcus neoformans lysis via adenylate kinase release; C. neoformans lysis, adenylate kinase release luminescence, 4 h; normalised: neutral wells 0, clomiphene wells 100; lysis activity, % at 15 µM; 360,000 compounds, 0.2% hits; AID 651654;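 active means mean lysis activity across replicates of at least 80%, whatever share of replicates individually reach that level; inactive means mean lysis activity below 80%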
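Assay system: log-phase C. neoformans yeast / Quantity: yeast cell density of 5 × 10^6 cells/mL / Medium: fresh YPD growth medium / Compound: single dose / Timing: static 4 h at 37 °C with compound, 1 h detection / Measured by: adenylate kinase release luminescence / Read-out: lysis from increased AK signal / Benchmarks: Clomiphene as positive lysis control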
Ecoli rRNA inh = inhibitors of bacterial rRNA selective over humanized ribosomes. E. coli WT GFP vs humanized-ribosome RFP mutants, fluorescence, 24 h; hits give low values; DMSO median 0, no signal -100. GFP signal change (wild-type ribosome), % (concentration not given with the values). 350,000 compounds, 1.6% hits;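 active means significant combined selectivity score with lowered wild-type GFP, culture density cut under 30%, mutant RFP and density less affected; inactive means any of these conditions unmet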
Large screens that a line does not name were inactive.

COc1ccc(-n2c(C)cc(C(=O)NC3CCCCC3)c2C)cc1	Ecoli rRNA inh -23
O=C(c1ccccc1)N1CC(=O)N2[C@@H](CO)[C@H](c3ccc(/C=C/c4ccccc4)cc3)[C@@H]2C1	none (no result: RAD54 branch, PglD inh, RAD52 inh, Cneo AK release)
COc1cccc(S(=O)(=O)Nc2ccc3c(c2)[C@H]2C[C@@H](CC(=O)NC4CCCCC4)O[C@@H](CO)[C@H]2O3)c1	Cneo AK release 101
O=C(O)c1ccc2[nH]c3c(c2c1)CSCC3	none (no result: RAD52 inh, Ecoli rRNA inh)
COc1ccc(-c2csc(NC(=O)CC(NC(C)=O)c3ccccc3)n2)cc1OC (stereo not given)	Ecoli rRNA inh -28
COc1ccccc1-c1cnc2c(c1)C(=O)N([C@H](C)CO)C[C@@H](C)[C@H](CN(C)Cc1cccnc1)O2	none
S=c1[nH]nc2sc3ccccc3n12	none
S=c1[nH]nc2nnc3ccccc3n12	Ecoli rRNA inh -32
COc1cccc(S(=O)(=O)Nc2ccc3c(c2)[C@H]2C[C@H](CC(=O)NCc4ccccc4F)O[C@@H](CO)[C@H]2O3)c1	Cneo AK release 95
Cc1noc(C)c1S(=O)(=O)Nc1ccc2c(c1)C(=O)N([C@@H](C)CO)C[C@@H](C)[C@H](CN(C)S(=O)(=O)c1ccc(F)cc1)OCCCC[C@H](C)O2	RAD52 inh 94
Cc1noc(C)c1NC(=O)N(C)C[C@H]1Oc2ccc(NC(=O)Cc3cn(C)c4ccccc34)cc2C(=O)N([C@H](C)CO)C[C@H]1C	none
O=C(Cn1nc(C(F)F)cc1C(F)F)NNC(=S)Nc1ccc([N+](=O)[O-])cc1	Ecoli rRNA inh -17.6 (no result: RAD54 branch, PglD inh, Cneo AK release)
C[C@@H]1CN([C@H](C)CO)C(=O)c2cc(C#CC3CCCC3)cnc2O[C@H]1CN(C)S(=O)(=O)c1cccc(F)c1	none
O=C(NC1CCCC1)N1CC(=O)N2[C@H](CO)[C@@H](c3ccc(-c4cccnc4)cc3)[C@@H]2C1	none (no result: RAD54 branch, PglD inh, Cneo AK release)
Cc1ccc(S(=O)(=O)Nc2ccc(NC(=O)c3c(F)c(F)c(F)c(F)c3F)cc2)cc1	Ecoli rRNA inh -25.6 (no result: RAD54 branch, PglD inh, Cneo AK release)
COCC(=O)N(C)C[C@@H]1Oc2cc(C3=CCCC3)ccc2S(=O)(=O)N([C@@H](C)CO)C[C@@H]1C	none
Oc1ccc2ccccc2c1CNc1ccccc1	Ecoli rRNA inh -13
COc1ccc(-n2cc(-c3ccccc3)[n+]3c2CCCCC3)cc1	Ecoli rRNA inh -30 (no result: RAD54 branch, PglD inh, Cneo AK release)
O=C(CCN1CCCCC1)NCC[C@H]1CC[C@H](NC(=O)Nc2ccc(F)cc2)[C@@H](CO)O1	none
O=S(=O)(O)c1cccc(N=Nc2c(O)ccc3ccccc23)c1	Ecoli rRNA inh -33
CCOC(=O)c1ccc(NC(=O)CSc2nc3ncccc3[nH]2)cc1	none
CC(=O)C1=C(C)OC(N)=C(C#N)C1c1cccc2ccccc12 (stereo not given)	none (no result: RAD54 branch, PglD inh, Cneo AK release)
CCCNC(=O)C[C@@H]1CC[C@H]2[C@@H](COC[C@H](O)CN2C(=O)Nc2ccc3c(c2)OCO3)O1	none
CC[C@@H](C)[C@@H]1CN([C@@H](C)CN2CCC[C@H]2CN2C(N)=NC[C@H]2CC(C)C)C(=N)N1CCc1ccc(Cl)c(Cl)c1	none
CCC(=O)N1CCC2(CC1)CN(Cc1cc(F)ccc1F)[C@H](CO)c1c2c2ccc(OC)cc2n1C	none (no result: RAD54 branch, PglD inh, Cneo AK release)
O=C(c1cccs1)N1CCCc2ccccc21	Ecoli rRNA inh -24
Nc1ncncc1-c1ccc(Cl)cc1	Ecoli rRNA inh -22
CCN1C(=O)C(CC(=O)Nc2ccc(OC)cc2)N(CCN2CCOCC2)C1=S (stereo not given)	none
CC(=O)N1CC2(C1)[C@H](c1ccc(-c3ccccc3C)cc1)[C@@H](CO)N2C(=O)CC1CC1	none (no result: RAD54 branch, PglD inh, Cneo AK release)
COc1cc(CN2CC(=O)N(c3ccccc3Cl)C2=S)cc(OC)c1OC	Ecoli rRNA inh -18
O=C(c1ccncc1)N1CC(=O)N2[C@H](CO)[C@H](c3ccc(C#CCC4CCCC4)cc3)[C@H]2C1	none (no result: RAD54 branch, PglD inh, RAD52 inh, Cneo AK release)
O=[N+]([O-])c1cc(-c2nnc(N3CCOCC3)c3ccccc23)ccc1N1CCOCC1	Ecoli rRNA inh -35 (no result: RAD54 branch, PglD inh, Cneo AK release)
COc1ccc2c3c(n(C)c2c1)[C@H](CO)NCC31CN(CC2CC2)C1	RAD52 inh 62 (no result: RAD54 branch, PglD inh, Cneo AK release)
Cc1ccccc1CN1C(=O)c2ccccc2Sc2ccc(C(=O)NCCN3CCOCC3)cc21	none
Cc1cccc(N2CCN(C(=O)CNC(=O)Cc3ccccc3)CC2)c1C	none
COc1ccc2c3c([nH]c2c1)[C@@H](CO)N(C(=O)c1ccncc1)CC31CN(Cc2cccnc2)C1	none (no result: RAD54 branch, PglD inh, RAD52 inh, Cneo AK release)
COc1ccc(S(=O)(=O)N(C)C[C@@H]2Oc3ccc(NC(=O)Nc4ccc5c(c4)OCO5)cc3C(=O)N([C@@H](C)CO)C[C@H]2C)cc1	RAD54 branch 56.6
Cc1ccccc1Nc1cccc2nonc12	Ecoli rRNA inh -39.6
C[C@@H]1CN([C@H](C)CO)S(=O)(=O)c2ccc(-c3cccnc3)cc2O[C@@H]1CN(C)C(=O)C1CC1	none (no result: RAD54 branch, PglD inh, RAD52 inh, Cneo AK release)
Cc1ccc(CSc2ncnc3ccccc23)cc1	Ecoli rRNA inh -33
COc1cc(C)ccc1S(=O)(=O)N1CCN(C23CC4CC(CC(C4)C2)C3)CC1	Ecoli rRNA inh -32
O=C1C[C@H](c2ccccc2)C(=O)N[C@@H](c2ccc(F)cc2)C/C=C\CCN1	none (no result: RAD54 branch, PglD inh, RAD52 inh, Cneo AK release)
CCNC(=O)C[C@H]1CC[C@@H]2[C@H](COc3ccc(NC(=O)c4cccs4)cc3C(=O)N2C)O1	none
Cc1c(OCC(N)=O)ccc2c(-c3ccccc3)cc(=O)oc12	none
CC(C)NC(=O)N(Cc1ccc(Cl)cc1)Cc1cccs1	Ecoli rRNA inh -24.1 (no result: RAD54 branch, PglD inh, Cneo AK release)
O=C(COc1cccc2cccnc12)N/N=C/c1cccn1-c1ccc(F)cc1	Ecoli rRNA inh -41 (no result: RAD54 branch, PglD inh, Cneo AK release)
COc1ccccc1N(Cc1ccccc1)S(=O)(=O)c1cccc(C(=O)O)c1	none (no result: RAD54 branch, PglD inh, Cneo AK release)
COc1ccc(S(=O)(=O)N(C)C[C@@H]2Oc3ccc(NC(=O)C4CC4)cc3C(=O)N([C@H](C)CO)C[C@H]2C)cc1	PglD inh 16.1
C[C@@H]1CC=CC[C@@H](c2ccccc2)NC(=O)[C@H](Cc2ccccc2)N(C)C(=O)c2ccccc2O1 (mixture of isomers)	none (no result: RAD54 branch, PglD inh, RAD52 inh, Cneo AK release)
O=C(C[C@@H]1CC[C@H]2[C@@H](COC[C@H](O)CN2C(=O)c2cnccn2)O1)NCc1ccc(F)cc1	none
COc1ccc(NC(=O)Nc2cccc3c2O[C@@H](CN(C)Cc2ccc(C(F)(F)F)cc2)[C@@H](C)CN([C@@H](C)CO)C3=O)cc1	RAD52 inh 87
Cc1ccc(OCc2nc(C#N)c(N3CCCCC3)o2)cc1	Ecoli rRNA inh -32 (no result: RAD54 branch, PglD inh, Cneo AK release)
CC(C)c1c(C(=O)N/N=C/c2cccnc2)nnn1-c1nonc1N	Ecoli rRNA inh -20.0
C[C@@H]1CN([C@H](C)CO)C(=O)c2cc(N(C)C)ccc2O[C@@H](C)CCCCO[C@@H]1CN(C)Cc1ccc(C(=O)Nc2ccccc2N)cc1	none (no result: RAD54 branch, PglD inh, RAD52 inh, Cneo AK release)
Cc1ccc2c(C)c(C(=O)N3CCN(Cc4ccccn4)CC3)oc2c1C	Cneo AK release 82
CC(c1ccon1)N(C)C(=O)c1ccc2nc(Cc3cccc(Cl)c3)oc2c1 (stereo not given)	Ecoli rRNA inh -28.2
Cc1ccc(-c2ccc([C@@H]3[C@@H](CO)N4CCCCN(S(=O)(=O)c5cccc(C)c5)C[C@@H]34)cc2)cc1	none (no result: Ecoli rRNA inh)
CC(C)CNc1ncnc2c1sc1nc(N3CCOCC3)c3c(c12)CC(C)(C)OC3	none (no result: RAD52 inh, Ecoli rRNA inh)
